{
  "source": "paper PMC4788533",
  "about": "(Investigational new drugs, 2015)",
  "key": {"[1]": {"test_system": "ERK phosphorylation", "conditions": "peripheral blood mononuclear cells and tumor biopsies; cited from earlier work"}, "[2]": {"assay_type": "in vivo, human", "conditions": "PO BID, with cetuximab 250 mg/m^2 weekly following a 400 mg/m^2 load"}, "[3]": {"conditions": "solid formulation, orally twice daily; cited from earlier work"}, "[4]": {"experiment": "Selumetinib plasma pharmacokinetics", "assay_type": "in vivo, human", "conditions": "for Log (Cmax (ng/mL) – dose normalized) / Log(AUC 0-∞ (ng/mL × hr) – dose normalized): mean ± SD; for half-life: T ½", "how_it_was_run": "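Patients with refractory solid tumours or KRAS-mutant CRC took oral MEK inhibitor capsules fasting, with the morning dose ≥1 h before the anti-EGFR antibody (400 mg/m2 IV load, then 250 mg/m2 weekly; 28-day cycles). EDTA plasma was drawn at baseline and 0.5–12 h post-dose on C1D1, and assayed by validated LC-MS/MS (LOD 3.91 ng/ml). Analysis was noncompartmental. Dose levels 1–2 were pooled.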"}, "[5]": {"conditions": "day 1 of cycle 1, dose level 1 (selumetinib 50mg), N=6, mean ± SD"}, "[6]": {"conditions": "day 1 of cycle 1, dose level 1 and 2 combined (N=10)"}, "[7]": {"conditions": "day 1 of cycle 1, dose level 2 (selumetinib 50mg), N=4, mean ± SD"}, "[8]": {"conditions": "day 1 of cycle 1, dose level 3 incl. expansion cohort (N=22)"}, "[9]": {"conditions": "human, plasma, oral, 50 mg, day 1 of cycle 1, dose level 1 (selumetinib 50mg), N=6, mean ± SD"}, "[10]": {"conditions": "human, plasma, oral, 50 mg, day 1 of cycle 1, dose level 2 (selumetinib 50mg), N=4, mean ± SD"}},
  "data": [
    {"smiles": "Cn1cnc2c(F)c(Nc3ccc(Br)cc3Cl)c(C(=O)NOCCO)cc21", "note": "[selumetinib]", "values": [
      {"measurement": "ERK phosphorylation following selumetinib treatment", "setting": "[1]", "value": "Inhibition of ERK phosphorylation was observed"},
      {"measurement": "maximum tolerated dose of the combination, selumetinib part", "setting": "[2]", "value": 75, "unit": "mg"},
      {"measurement": "maximum tolerated dose (MTD) of selumetinib, single agent", "setting": "[3]", "value": 75, "unit": "mg"},
      {"measurement": "Cl/F", "setting": "[4]; [5]", "value": "23.9 ± 5.48", "unit": "L/h"},
      {"measurement": "V/F", "setting": "[4]; [5]", "value": "76.9 ± 18.1", "unit": "L"},
      {"measurement": "Log (Cmax (ng/mL) – dose normalized)", "setting": "[4]; [6]", "value": "3.19 ± 0.23"},
      {"measurement": "Log(AUC 0-∞ (ng/mL × hr) – dose normalized)", "setting": "[4]; [6]", "value": "4.23 ± 0.17"},
      {"measurement": "Cmax", "setting": "[4]; day 1 of cycle 1, dose level 2 (selumetinib 50mg), N=4, geometric mean (CV)", "value": "1143 (CV 0.28) ng/mL"},
      {"measurement": "Cl/F", "setting": "[4]; [7]", "value": "21.0 ± 2.53", "unit": "L/h"},
      {"measurement": "V/F", "setting": "[4]; [7]", "value": "70.4 ± 19.7", "unit": "L"},
      {"measurement": "Log (Cmax (ng/mL) – dose normalized)", "setting": "[4]; [8]", "value": "3.00 ± 0.43"},
      {"measurement": "Log(AUC 0-∞ (ng/mL × hr) – dose normalized)", "setting": "[4]; [8]", "value": "4.24 ± 0.54"},
      {"measurement": "AUC", "setting": "[4]; human, plasma, oral", "value": "3210 to 5200", "unit": "ng·h/mL"},
      {"measurement": "AUC(0-inf)", "setting": "[4]; human, plasma, oral, 50 mg, day 1 of cycle 1, dose level 1 (selumetinib 50mg), N=6, geometric mean (CV)", "value": 3210, "unit": "ng·h/mL"},
      {"measurement": "AUC(0-inf)", "setting": "[4]; human, plasma, oral, 50 mg, day 1 of cycle 1, dose level 1 and 2 combined (50mg dose, N=10), geometric mean (CV)", "value": 3450, "unit": "ng·h/mL"},
      {"measurement": "AUC(0-inf)", "setting": "[4]; human, plasma, oral, 50 mg, day 1 of cycle 1, dose level 2 (selumetinib 50mg), N=4, geometric mean (CV)", "value": 3610, "unit": "ng·h/mL"},
      {"measurement": "Cmax", "setting": "[4]; human, plasma, oral, 50 mg, Cmax, day 1 of cycle 1, dose level 1 (selumetinib 50mg), N=6, geometric mean (CV)", "value": 1320, "unit": "ng/mL"},
      {"measurement": "half-life", "setting": "[4]; [9]", "value": "2.28 ± 0.55", "unit": "h"},
      {"measurement": "half-life", "setting": "[4]; [10]", "value": "2.31 ± 0.55", "unit": "h"},
      {"measurement": "Tmax", "setting": "[4]; [9]", "value": "1.13 ± 0.25", "unit": "h"},
      {"measurement": "Tmax", "setting": "[4]; [10]", "value": "1.92 ± 1.28", "unit": "h"}
    ]}
  ]
}
